For orientation: inhibition means the drop in the measured response relative to a control, in per cent.

Consider 40 molecules from PubChem BioAssay.

Test [1] can be described thus: inhibitors of PAF-induced NF-kB signaling, retest, confirmation, cell-based, GFP fluorescence, single concentration (AID 602472).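 Further: stimulus PAF is a Pseudomonas aeruginosa filtrate and not platelet activating factor; plate controls were DMSO wells with stimulus for no effect and unstimulated DMSO wells for full effect.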 As to conditions: KKLEB CF airway cells, overnight, at 5 µM, stronger effect = higher value. Put shortly: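 Assay system: KKLEB immortalized cystic fibrosis airway epithelial cells with NFkB-GFP reporter. Buffer or medium: medium with 2% FBS for cells, serum-free medium for stimulus. Dosing: 5 µM single dose. Times: 2 h compound pretreatment at 37 °C, overnight PAF exposure. Measured by: GFP fluorescence of NFkB reporter.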

A short description of test [2]: inhibitors of PAF-induced NFkB signaling in CF airway cells, dose response, cell-based, uHTS hits, panel, cytotoxicity readout (AID 624344). The note with it: CF bronchial epithelial cells, PAF-induced NFkB reporter inhibition, with PAF, run 1; at 79 µM (top of the series) unless noted.
Experiment in test [3]: as above
The note with it: CF bronchial epithelial cells, PAF-induced NFkB reporter inhibition, with PAF, run 2; at 79 µM (top of the series) unless noted.

Test [4] addresses PEG-3 (UniProt Q6IN02). Put plainly: Peg3 promoter luciferase inhibitors, potency, dose response, cell-based, HeLa, CREF/GAPDH counter-screen panel (AID 624167). As to conditions: CREF/GAPDH counter-screens; HeLa PEG-Prom luciferase reporter, overnight, run 1, dose range 1, at 100 µM (top of the series) unless noted.
Test [5] addresses PEG-3 (UniProt Q6IN02). The description is as above. The note with it: CREF/GAPDH counter-screens; HeLa PEG-Prom luciferase reporter, overnight, run 2, dose range 1, at 100 µM (top of the series) unless noted. In general terms: Counterscreens check selectivity or assay interference.
A short description of test [6]: HIF-2a reporter inhibitor retest, confirmation, luminescence, 786-0 RCC cells (AID 651580;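 active means mean inhibition across four replicates of at least 40 percent at the single tested concentration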). As to conditions: HIF-2a luciferase reporter luminescence, overnight, at 18.8 µM, stronger effect = higher value. In general terms: Reporter assays use an easily measured gene product as a stand-in for the process of interest.
A short description of test [7]: HIF-1a luciferase reporter signal reduction – MiaPaCa-2 cells, single concentration, counter-screen for HIF-2a inhibitor project, confirmation (AID 651589;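 active means mean inhibition of the reporter signal across four replicates at the single tested dose of 50% or more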). As to conditions: MiaPaCa-2 HIF-1a luciferase reporter, desferoxamine, overnight; at 18.8 µM; stronger effect = higher value.
Test [8] deals with Tumor necrosis factor receptor superfamily member 10B (Homo sapiens) (UniProt O14763). Put plainly: caspase-8 TRAIL sensitization, hit retest, confirmation, cell-based, NB7+caspase-8, with/without TRAIL, luminescence panel (AID 651596; in the data active means activity above about 50%). The note with it: NB7 neuroblastoma + caspase-8, TRAIL sensitization, luminescence viability, with TRAIL, mean of runs, at 10 µM, stronger effect = higher value.
Chain of Tumor necrosis factor receptor superfamily member 10B (Homo sapiens) (O14763 whole entry, looked up): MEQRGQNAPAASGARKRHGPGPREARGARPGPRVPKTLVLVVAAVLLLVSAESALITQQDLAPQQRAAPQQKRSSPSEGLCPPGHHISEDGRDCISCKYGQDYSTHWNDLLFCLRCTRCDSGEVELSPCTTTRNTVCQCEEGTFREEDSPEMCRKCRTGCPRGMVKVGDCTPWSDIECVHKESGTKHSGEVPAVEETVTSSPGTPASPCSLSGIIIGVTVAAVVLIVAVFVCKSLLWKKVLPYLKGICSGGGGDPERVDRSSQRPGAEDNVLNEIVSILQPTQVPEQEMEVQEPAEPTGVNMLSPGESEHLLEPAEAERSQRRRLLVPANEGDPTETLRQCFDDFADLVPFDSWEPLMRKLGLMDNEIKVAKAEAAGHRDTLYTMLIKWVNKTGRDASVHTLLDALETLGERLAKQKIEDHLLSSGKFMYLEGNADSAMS

Experiment in test [9]: as above
The note with it: NB7 neuroblastoma + caspase-8, without TRAIL, luminescence viability, without TRAIL, mean of runs, at 10 µM.

SMILES strings stand for the structures. Some of the results follow. The source made the active and inactive calls. Unless noted, no stated cut-off is given here; in the data, active means inhibition above about 40%; inactive means the rest.

Chain of PEG-3 (Q6IN02 whole entry, looked up): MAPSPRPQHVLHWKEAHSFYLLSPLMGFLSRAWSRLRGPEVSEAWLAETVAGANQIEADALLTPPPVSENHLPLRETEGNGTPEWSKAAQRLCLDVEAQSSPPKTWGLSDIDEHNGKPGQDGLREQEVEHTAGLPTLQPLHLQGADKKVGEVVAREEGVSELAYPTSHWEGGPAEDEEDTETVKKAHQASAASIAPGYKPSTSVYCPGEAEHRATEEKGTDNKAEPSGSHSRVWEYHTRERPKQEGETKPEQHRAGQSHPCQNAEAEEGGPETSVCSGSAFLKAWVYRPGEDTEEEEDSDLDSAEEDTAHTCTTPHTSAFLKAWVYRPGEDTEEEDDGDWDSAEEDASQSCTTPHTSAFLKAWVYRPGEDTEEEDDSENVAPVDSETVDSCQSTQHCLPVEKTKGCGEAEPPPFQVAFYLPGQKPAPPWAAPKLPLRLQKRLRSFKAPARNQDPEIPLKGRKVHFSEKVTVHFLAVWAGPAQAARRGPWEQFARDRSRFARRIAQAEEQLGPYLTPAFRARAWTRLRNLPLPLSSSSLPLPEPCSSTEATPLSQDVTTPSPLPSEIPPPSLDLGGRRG

With `C#CCN(C[C@@H]1[C@@H](OC(=O)NC2CC2)[C@@H](OC(=O)NC2CC2)Cn2c(=O)ccc(=O)n21)S(=O)(=O)c1ccc(C)cc1`, the inhibition was 61.6% (active) in test [1], 102% in [2] and 111% in [3].
In the case of `COc1cccc2sc(N(CCCN(C)C)C(=O)CCS(=O)(=O)c3ccccc3)nc12`, the inhibition is 102% (active) in test [1], 88.9% in test [2] and 86.9% in test [3].
On to `O=[N+]([O-])c1ccc(Oc2ccc(F)cc2Br)c2ccncc12`, for which the figures for the inhibition in test [1], in test [2] and in [3] were 77.7% (active), 116% and 103%, respectively.
As to `Cc1ccc(NC(=O)Nc2nnc(-c3ccncc3)s2)cc1`, the inhibition in test [1] was 59.6% (active); in test [2], 103%; in test [3], 114%.
As to `CN(C)c1ccnc2sc3c(=O)n(Cc4ccccc4)cnc3c12`, the inhibition was 91.5% (active) in test [1], 106% in test [2] and 97.7% in [3].
For the molecule `COc1ccc(CNC(=O)C(c2ccc(O)cc2)N(Cc2ccco2)C(=O)c2snc(C(N)=O)c2N)cc1` (stereo not drawn), the inhibition in [1] is 49.2% (active); in test [2], 114%; in [3] it was 104%.
Consider `COc1ccc(C23CC4CC(CC(C4)C2)C3)cc1C(=O)NCCN(C)C`, for which the values for the inhibition in the test with PEG-3 [4] and with PEG-3 [5] were 101% and 102%, respectively.
In the same order, the values of `CC(C(=O)NC1CCCC1)N(C(=O)Cn1nnc(-c2ccc(F)cc2)n1)c1ccccc1F` (stereo not drawn) are 99.3% and 102%.
Turning to `Oc1cccc(C(Nc2nccs2)c2ccc3cccnc3c2O)c1` (stereo not drawn), the inhibition with PEG-3 [4] was determined as 97.4%; with PEG-3 [5], 98.7%.
For the molecule `CC(C)N1CCc2c(sc(NC(=O)c3cc4cc([N+](=O)[O-])ccc4s3)c2C(N)=O)C1`, the inhibition in the test with PEG-3 [4] worked out at 98.8%; with PEG-3 [5], 101%.
`COc1cccc(N2CCN(CC(=O)Nc3ccccc3C(=O)NCc3ccccc3)CC2)c1`: the values for the inhibition with PEG-3 [4] and in the test with PEG-3 [5] were 56.8% and 70.2%, respectively.
Turning to `COc1cccc(C(=O)c2sc(NC(C)C)nc2N)c1`, the inhibition in the test with PEG-3 [4] was 93.5%; in the test with PEG-3 [5] it was 95.7%.
On to `COc1ccc2c(c1OC)C(=O)N1c3ccccc3C(=O)N(c3ccccc3F)C21` (stereo not drawn), for which the inhibition with PEG-3 [4] was determined as 62.8%; in the test with PEG-3 [5], 68.7%.
As to `Cc1nc2c(OCc3ccc(OC(F)F)cc3)cccn2c1N(C)C(=O)CCC1CCCC1`, the inhibition in the test with PEG-3 [4] came to 95.4%; in the test with PEG-3 [5], 99.7%.
Consider `Cc1cc(C)cc(NC(=O)Cn2c(=O)oc3cc(S(=O)(=O)N4CCC(C)CC4)ccc32)c1`, for which the inhibition in the test with PEG-3 [4] was found to be 19.2%; with PEG-3 [5], 47.7%.
Regarding `CN(C)C=NC(=O)c1[nH]c2ccc(Cl)cc2c1-c1ccccc1`, the inhibition in the test with PEG-3 [4] was 98.6%; with PEG-3 [5], 96.5%.
With `Cc1ccc(-n2cc(CNCCCn3ccnc3C)c(-c3ccc(F)cc3)n2)cc1`, the inhibition worked out at 99.8% in the test with PEG-3 [4] and 98.7% with PEG-3 [5].
As for `COc1ccc(CNCCC(c2ccccc2)c2ccc(OC(C)C)cc2)cc1OC` (stereo not drawn), the inhibition with PEG-3 [4] came out at 101%; with PEG-3 [5] it was 102%.
The like results for `O=C(CN1CCCC1)Nc1ccc(-c2nc3cc(NC(=O)CN4CCCC4)ccc3o2)cc1` were, in that order, 98.9% and 102%.
In the same order, the values of `COc1cc(N=Nc2c(O)c3ccccc3[nH]c2=O)c(OC)cc1N=Nc1ccccc1` are -11.2% and -33.1%.
For the molecule `CC(=O)Nc1ccc(S(=O)(=O)N(Cc2cccnc2)Cc2cc3ccccc3[nH]c2=O)cc1`, the inhibition in the test with PEG-3 [4] is 11.2%; with PEG-3 [5], -18.5%.
`NC(=O)c1nsc(C(=O)N(c2ccccc2F)C(C(=O)NCc2ccccc2)c2ccc(O)cc2)c1N` (stereo not drawn): the inhibition with PEG-3 [4] came to 98.6%; with PEG-3 [5], 99.3%.
As to `O=C1OCCC1Sc1nnc(-c2ccc(Cl)cc2Cl)o1` (stereo not drawn), the inhibition with PEG-3 [4] stood at 92.6%; in the test with PEG-3 [5], 94.1%.
On to `CC1(C)C(=O)C=CC(=O)C(C)(C)C(=O)C=CC(=O)C(C)(C)C2=CC=C(O2)C(C)(C)C(=O)C=CC1=O`, for which the inhibition is 102% in the test with PEG-3 [4] and 98.9% with PEG-3 [5].
For `CCOC(=O)C(=Cc1ccccc1)C(=O)c1ccccc1`, the inhibition in [1] is -122% (inactive); in test [6] it was 97.2% (active); in test [7], 108% (active).
On to `O=S(=O)(/N=C(/Sc1ccccc1)c1ccccc1)c1ccccc1`, for which the inhibition with PEG-3 [4] was 102%; in the test with PEG-3 [5], 101%.
In the same order, the values of `CCN1CCc2c(sc(NC(=O)c3ccc(S(=O)(=O)N4CCCCCC4)cc3)c2C(=O)NC)C1` are 94.4% and 94.9%.
Consider `CC1(C)CC(NC(=O)c2sc3cc(Cl)ccc3c2Cl)CC(C)(C)N1`, for which the inhibition with PEG-3 [4] worked out at 99.4%; with PEG-3 [5], 101%.
On to `CCN1CCN(CCNC(=O)c2ccc(/C=C3\Sc4ccccc4N(Cc4ccccc4F)C3=O)cc2)CC1`, for which the inhibition with PEG-3 [4] came to 102%; with PEG-3 [5] it was 101%.
For `Oc1c(Cl)cc(Cl)c2cccnc12`, the inhibition with PEG-3 [4] worked out at 80.8%; with PEG-3 [5] it was 80.6%.
Regarding `Cc1nn(-c2ccccc2)c(Cl)c1/C=N/NC(=O)c1nn(C)cc1[N+](=O)[O-]`, in [1], the inhibition is 14.2% (inactive). Also, the activity in test [8] came out at 40.9%; in test [9] it was 46.5%.
Take `CCOC(=O)c1cnc2c(cnn2C)c1NCCCN(C)C`: the values for the inhibition with PEG-3 [4] and with PEG-3 [5] were 80.7% and 88.6%, respectively.
Regarding `CN(C)c1ccc(/C=N/NC(=O)c2nnn(-c3nonc3N)c2COc2ccc(F)cc2)cc1`, the inhibition with PEG-3 [4] is 2.41%; with PEG-3 [5] it was -13.2%.
In the case of `CC(=O)c1cccc(NC(=O)c2cccc3c(-c4cccnc4)coc23)c1`, the results for the inhibition in the test with PEG-3 [4] and with PEG-3 [5] were 36.4% and 47%, respectively.
As to `Cc1cccc2c1-c1sc(C(=O)NCCCN3CCCC(C)C3)cc1CO2` (stereo not drawn), the inhibition turned out to be 99.3% in the test with PEG-3 [4] and 98.5% with PEG-3 [5].
Take `COc1cc2ccccc2cc1C(=O)N(CCN(C)C)c1nc2c(OC)ccc(OC)c2s1`: the inhibition is 98.2% with PEG-3 [4] and 101% in the test with PEG-3 [5].
Consider `COc1ccc(-c2sc3ccccc3c2-c2ccc(OCCN3CCCCC3)cc2)cc1`, for which the figures for the inhibition in the test with PEG-3 [4] and with PEG-3 [5] were 99.5% and 100%, respectively.
`CCCOc1ccc(NC(=O)CC2C(=O)N(CC)C(=S)N2CCCN2CCN(Cc3ccccc3)CC2)cc1` (stereo not drawn): the inhibition amounted to 98.9% with PEG-3 [4] and 101% with PEG-3 [5].
As to `CN(C)CCCN(C(=O)c1ccc(S(=O)(=O)N(C)Cc2ccccc2)cc1)c1nc2cc3c(cc2s1)OCO3`, the inhibition in the test with PEG-3 [4] was 100%; with PEG-3 [5], 99.3%.
In the same order, the values of `N#C/C(=C\c1cccc([N+](=O)[O-])c1)C(=O)NCc1ccc(Cl)cc1` are 99.3% and 101%.
